Data: ChEMBL document CHEMBL4613234, “Auxiliary in vitro and in vivo biological evaluation of hydrogen peroxide sensitive prodrugs of methotrexate and aminopterin for the treatment of rheumatoid arthritis” (Bioorg Med Chem, 2020)
The source made the active and inactive calls. The calls are words filed in the database; no cut-off is given here.

Key:
HL-60 [1] = assay: Cytotoxicity against human HL60 cells assessed as reduction in cell viability incubated for 48 hrs in absence of ROS scavenger pyruvate by Alamar blue assay; assay type: cell-based; conditions: HL-60, 48 h
Procedure, shortened: (§1)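 HL-60, HEK293 and HeLa cells exposed to compound for 48 h with or without pyruvate as ROS scavenger; viability read by Alamar blue; IC50 in nM, mean of at least three replicates ± SEM.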

HEK293 [2] = assay: Cytotoxicity against human HEK293 cells assessed as reduction in cell viability incubated for 48 hrs in absence of ROS scavenger pyruvate by Alamar blue assay; assay type: cell-based; conditions: HEK293, 48 h; procedure, shortened: as §1
[3] = Prodrug activation in PBS buffer assessed as H2O2-mediated hydrolysis by measuring half life at pH 7.4 measured up to 24 hrs by RP-HPLC/UV analysis; assay type: physicochemical; conditions: pH 7.4, 24 h
[4] = Half life of compound in culture media in absence of ROS scavenger pyruvate; assay type: physicochemical
[5] = Prodrug activation in PBS buffer assessed as H2O2-formation of methotrexate at pH 7.4 measured up to 24 hrs by RP-HPLC/UV analysis; assay type: physicochemical; conditions: pH 7.4, 24 h
[6] = Permeability of compound across artificial lipid/oil/lipid tri-layer membrane by PAMPA assay
HL-60 [7] = assay: Induction of apoptosis in human HL60 cells assessed as apoptotic cells at 0.1 to 10 uM in absence of ROS scavenger pyruvate by annexin V-FITC/propidium iodide staining based flow cytometry (reference value: 3 %); assay type: functional
Procedure, shortened: (§2)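 HL-60 cells in RPMI without pyruvate, treated 48 h at 10, 1 and 0.1 μM (vehicle 0.1% DMSO); annexin V/PI staining, flow cytometry gating singlets, apoptotic fraction taken as P4 + P5 populations; at least triplicates, mean ± SD; two-tailed unpaired t-test, p < 0.05.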

Rattus norvegicus [8] = assay: Antiarthritic activity in dark agouti rat model of collagen-induced arthritis assessed as decrease in disease severity at 0.42 mg/kg, ip administered on day 17 and treated until day 31 by macroscopic observation analysis; assay type: functional, organism-based
Procedure, shortened: (§3)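 Dark agouti rats with collagen-induced arthritis; daily i.p. dosing from disease onset (day 17), doses equimolar to 0.3 mg/kg MTX, DMSO kept at 2% (v/v). Arthritis scored macroscopically three times weekly: 1 point per swollen toe, 1 per swollen foot knuckle, 5 for swollen ankle, 0–15 per limb, maximum 60 per rat. n = 8 per group, 10 for vehicle; mean ± SEM.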

[9] = Toxicity in dark agouti rat model of collagen-induced arthritis assessed as increase in body weight at 0.42 mg/kg, ip administered on day 17 and treated until day 31; assay type: organism-based; conditions: in vivo
Procedure, shortened: (§4)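 Collagen-induced arthritis in dark agouti rats given daily i.p. doses from day 17 in 2% (v/v) DMSO vehicle; n = 8 per group. Tolerability followed as average body weight measured three times weekly, plus general health observation; animals removed early for high arthritis score or declining health.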

[10] = Toxicity in dark agouti rat model of collagen-induced arthritis assessed as adverse effect at 0.42 mg/kg, ip administered on day 17 and treated until day 31; assay type: organism-based; conditions: in vivo; procedure, shortened: as §4
HL-60 [11] = assay: Cytotoxicity against human HL60 cells assessed reduction in cell viability incubated for 48 hrs in presence of ROS scavenger pyruvate by Alamar blue assay; assay type: cell-based; conditions: HL-60, 48 h; procedure, shortened: as §1
HEK293 [12] = assay: Cytotoxicity against human HEK293 cells assessed as reduction in cell viability incubated for 48 hrs in presence of ROS scavenger pyruvate by Alamar blue assay; assay type: cell-based; conditions: HEK293, 48 h; procedure, shortened: as §1
HeLa [13] = assay: Cytotoxicity against human HeLa cells assessed as reduction in cell viability incubated for 48 hrs in presence of ROS scavenger pyruvate by Alamar blue assay; assay type: cell-based; procedure, shortened: as §1
HeLa [14] = assay: Cytotoxicity against human HeLa cells assessed as reduction in cell viability incubated for 48 hrs in absence of ROS scavenger pyruvate by Alamar blue assay; assay type: cell-based; procedure, shortened: as §1
HL-60 [15] = assay: Cytotoxicity against human HL60 cells assessed as reduction in cell viability incubated for 48 hrs in presence of ROS scavenger pyruvate by Alamar blue assay relative to parent compound; assay type: cell-based; conditions: hl-60, 48 h
[16] = (§5) Ratio of IC50 for human HL60 cells assessed as reduction in cell viability incubated for 48 hrs in presence of ROS scavenger pyruvate by Alamar blue assay to IC50 for human HL60 cells assessed as reduction in cell viability incubated for 48 hrs in absence of ROS scavenger pyruvate by Alamar blue assay; assay type: cell-based, HL-60; conditions: read-out: Ratio IC50
Procedure, shortened: (§6)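 Ratio of 48 h Alamar blue IC50 values with versus without pyruvate as ROS scavenger, in HEK293 or HL-60 cells; each IC50 from at least three replicates.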

[17] = as §5, with “HEK293” for “HL60”; assay type: cell-based; conditions: read-out: Ratio IC50; procedure, shortened: as §6
HL-60 [18] = assay: Induction of apoptosis in human HL60 cells assessed as apoptotic cells at 0.1 uM in absence of ROS scavenger pyruvate by annexin V-FITC/propidium iodide staining based flow cytometry (reference value: 3 %); assay type: functional; procedure, shortened: as §2
[19] = Half life of compound in PBS buffer; assay type: physicochemical
[20] = Half life in human HEK293 cells in absence of ROS scavenger pyruvate; assay type: ADME, cell-based
[21] = Stability of compound in human HEK293 cells preincubated for 24 hrs followed by compound addition and subsequent removal of HEK293 cells in absence of ROS scavenger pyruvate; assay type: ADME, cell-based
[22] = Half life in human HEK293 cells in presence of paraquat and absence of ROS scavenger pyruvate; assay type: ADME, cell-based
[23] = Half life in rat plasma; assay type: ADME, cell-free
Procedure, shortened: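 Reconstituted freeze-dried rat plasma diluted 1:1 with PBS to pH 7.4, incubated at 37 °C; half-life determined.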

[24] = Apparent intrinsic clearance in rat liver microsomes; assay type: ADME, Microsome; conditions: read-out: CLH
Procedure, shortened: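 Apparent intrinsic clearance (CL'int, mL/min/kg) determined in pooled rat liver microsomes.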

Rattus norvegicus [25] = assay: Antiarthritic activity in dark agouti rat model of collagen-induced arthritis assessed as decrease in disease severity at 0.38 mg/kg, ip administered on day 17 and treated until day 31 by macroscopic observation analysis; assay type: functional, organism-based; procedure, shortened: as §3
[26] = Toxicity in dark agouti rat model of collagen-induced arthritis assessed as increase in body weight at 0.38 mg/kg, ip administered on day 17 and treated until day 31; assay type: organism-based; conditions: in vivo; procedure, shortened: as §4
[27] = Toxicity in dark agouti rat model of collagen-induced arthritis assessed as adverse effect at 0.38 mg/kg, ip administered on day 17 and treated until day 31; assay type: organism-based; conditions: in vivo; procedure, shortened: as §4
Rattus norvegicus [28] = assay: Antiarthritic activity in dark agouti rat model of collagen-induced arthritis assessed as decrease in disease severity at 0.3 mg/kg, ip administered on day 17 and treated until day 31 by macroscopic observation analysis; assay type: functional, organism-based; procedure, shortened: as §3
Rattus norvegicus [29] = assay: Antiarthritic activity in dark agouti rat model of collagen-induced arthritis assessed as decrease in disease severity at 0.36 mg/kg, ip administered on day 17 and treated until day 31 by macroscopic observation analysis; assay type: functional, organism-based; procedure, shortened: as §3
[30] = Toxicity in dark agouti rat model of collagen-induced arthritis assessed as increase in body weight at 0.36 mg/kg, ip administered on day 17 and treated until day 31; assay type: organism-based; conditions: in vivo; procedure, shortened: as §4
[31] = Toxicity in dark agouti rat model of collagen-induced arthritis assessed as adverse effect at 0.36 mg/kg, ip administered on day 17 and treated until day 31; assay type: organism-based; conditions: in vivo; procedure, shortened: as §4

| t1/2 [3] [h] | half-life [4] [h] | Papp [6] [×10⁻⁶ cm/s] | half-life [19] [h] | half-life [20] [h] | CLint scaled [24] [mL/min/kg] | Structure (SMILES) | IC50 (HL-60 [1]) [nM] | IC50 (HEK293 [2]) [nM] | Activity (HL-60 [7]) [%] | IC50 (HL-60 [11]) [nM] | IC50 (HEK293 [12]) [nM] | IC50 (HeLa [13]) [nM] | IC50 (HeLa [14]) [nM] | Activity (HL-60 [18]) [%] | further results |
| --- | --- | --- | --- | --- | --- | --- | --- | --- | --- | --- | --- | --- | --- | --- | --- |
| > 24 | > 24 | < 1.5 |  |  |  | CN(Cc1cnc2nc(N)nc(NC(=O)OCc3ccccc3)c2n1)c1ccc(C(=O)N[C@@H](CCC(=O)O)C(=O)O)cc1 | > 1000 | > 1000 |  |  |  |  |  |  | Drug metabolism [5]: Not Active |
| 0.29 | 3.4 | < 1.5 | > 24 | 107 | 1.8 | CN(Cc1cnc2nc(N)nc(NC(=O)OCc3ccc(B(O)O)cc3)c2n1)c1ccc(C(=O)N[C@@H](CCC(=O)O)C(=O)O)cc1 | 40.3 | 62.9 | 17 | 203 | 192 | 194 | 156 | 7 | Activity (Rattus norvegicus [8]): Active; Activity [9]: Non-Toxic; Activity [10]: Non-Toxic; fold change (FC) (HL-60 [15]): 20; selectivity ratio at 48 h [16]: 5; selectivity ratio at 48 h [17]: 5; t1/2 [21]: 16.1 h; half-life [22]: 63.2 h; half-life [23]: 16.4 h |
|  |  |  |  |  |  | Nc1nc(N)c2nc(CN(Cc3ccc(B(O)O)cc3)c3ccc(C(=O)N[C@@H](CCC(=O)O)C(=O)O)cc3)cnc2n1 | 7.5 |  |  | 38.3 |  | 42.2 | 19.2 |  | Activity (Rattus norvegicus [25]): inactive; Activity [26]: Non-Toxic; Activity [27]: Non-Toxic |
|  |  |  |  |  |  | Nc1nc(N)c2nc(CNc3ccc(C(=O)N[C@@H](CCC(=O)O)C(=O)O)cc3)cnc2n1 [AMINOPTERIN] | 2.5 |  |  | 3 |  | 3.6 | 8.3 |  |  |
|  | > 24 | < 1.5 | > 24 | > 24 | 1.5 | CN(Cc1cnc2nc(N)nc(N)c2n1)c1ccc(C(=O)N[C@@H](CCC(=O)O)C(=O)O)cc1 [METHOTREXATE] | 8.9 | 28.6 | 17 | 9.8 | 35 | 59.3 | 21 | 14 | Activity (Rattus norvegicus [28]): Active |
|  |  |  |  |  |  | CN(Cc1cnc2nc(N)nc(N)c2n1)c1ccc(C(=O)N[C@@H](CCC(=O)N2CCSC2=O)C(=O)O)cc1 | 40 |  |  | 36 |  | 207 | 164 |  | Activity (Rattus norvegicus [29]): inactive; Activity [30]: Non-Toxic; Activity [31]: Non-Toxic |
